In ChEMBL document CHEMBL1140875, “DNA photocleavage by porphyrin-polyamine conjugates” (Bioorg Med Chem, 2009):
Active and inactive are the calls of the source. The calls are words filed in the database; no cut-off is given here.

Tests used:
Escherichia coli [1] = test: Induction of DNA photocleavage activity in Escherichia coli pBR322 plasmid assessed as supercoiled DNA form at 10 uM after 90 mins irradiation at 2.5 mW/cm2 by gel electrophoresis
In short: (§1)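 Supercoiled pBR322 (0.25 µg in 10 µL) in 3 mM Tris–HCl, 0.3 mM EDTA, pH 8.0 at 25 °C, with 10 µM porphyrin. White light at 2.5 mW/cm2 from an 18 W lamp 4 cm away, for 15–120 min. Controls without porphyrin and/or without light. Products run on 0.7% non-denaturing agarose, SYBRsafe stain, transilluminator at 312 nm. Supercoiled, nicked and linear forms quantified as %.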

[2] = Photostability assessed as residual absorbance at 2.5 mW/cm2 irradiation for 15 mins; format: physicochemical; settings: read-out: Stability
Escherichia coli [3] = test: Induction of DNA photocleavage activity in Escherichia coli pBR322 plasmid assessed as nicked DNA form at 10 uM after 90 mins irradiation at 2.5 mW/cm2 by gel electrophoresis; in short: as §1
Escherichia coli [4] = test: Induction of DNA photocleavage activity in Escherichia coli pBR322 plasmid assessed as supercoiled DNA form at 10 uM after 120 mins irradiation at 2.5 mW/cm2 by gel electrophoresis; in short: as §1
[5] = Photostability assessed as residual absorbance at 2.5 mW/cm2 irradiation for 45 mins; format: physicochemical; settings: read-out: Stability
Escherichia coli [6] = test: Induction of DNA photocleavage activity in Escherichia coli pBR322 plasmid assessed as supercoiled DNA form at 10 uM after 60 mins irradiation at 2.5 mW/cm2 by gel electrophoresis; in short: as §1
[7] = Lipophilicity, log P of the compound; format: physicochemical; settings: octanol/water
In short: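 1-Octanol/water partition at 25 °C with equal 3 mL phases and dye at 300 µM. Mixture vortexed and centrifuged. Aqueous and organic aliquots each diluted into MeOH, and dye concentration in each phase measured by absorption spectroscopy.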

Escherichia coli [8] = test: Induction of DNA photocleavage activity in Escherichia coli pBR322 plasmid assessed as supercoiled DNA form at 10 uM by gel electrophoresis
[9] = Photostability assessed as residual absorbance at 2.5 mW/cm2 irradiation for 30 mins; format: physicochemical; settings: read-out: Stability
Escherichia coli [10] = test: Induction of DNA photocleavage activity in Escherichia coli pBR322 plasmid assessed as supercoiled DNA form at 10 uM after 15 mins irradiation at 2.5 mW/cm2 by gel electrophoresis; in short: as §1
[11] = Photostability assessed as residual absorbance at 2.5 mW/cm2 irradiation for 60 mins; format: physicochemical; settings: read-out: Stability
Escherichia coli [12] = test: Induction of DNA photocleavage activity in Escherichia coli pBR322 plasmid assessed as supercoiled DNA form at 10 uM after 30 mins irradiation at 2.5 mW/cm2 by gel electrophoresis; in short: as §1
Escherichia coli [13] = test: Induction of DNA photocleavage activity in Escherichia coli pBR322 plasmid assessed as nicked DNA form at 10 uM after 15 mins irradiation at 2.5 mW/cm2 by gel electrophoresis; in short: as §1
Escherichia coli [14] = test: Induction of DNA photocleavage activity in Escherichia coli pBR322 plasmid assessed as nicked DNA form at 10 uM after 120 mins irradiation at 2.5 mW/cm2 by gel electrophoresis; in short: as §1
Escherichia coli [15] = test: Induction of DNA photocleavage activity in Escherichia coli pBR322 plasmid assessed as nicked DNA form at 10 uM after 30 mins irradiation at 2.5 mW/cm2 by gel electrophoresis; in short: as §1
Escherichia coli [16] = test: Induction of DNA photocleavage activity in Escherichia coli pBR322 plasmid assessed as nicked DNA form at 10 uM after 60 mins irradiation at 2.5 mW/cm2 by gel electrophoresis; in short: as §1
[17] = Induction of singlet oxygen production at 1 uM after irradiation at 10 mW/cm2 in presence of 1,3-diphenylisobenzofuran; format: physicochemical
In short: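 Photosensitizer at 10^-6 M with DPBF at 6 × 10^-5 M in DMF/H2O (9/1). Illuminated at room temperature for 30 min with two 30 W white bulbs, 10 mW/cm2. DPBF absorbance decay read at 415 nm every 3 min.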

Escherichia coli [18] = test: Induction of DNA photocleavage activity in Escherichia coli pBR322 plasmid assessed as nicked DNA form at 10 uM by gel electrophoresis; in short: as §1
Escherichia coli [19] = test: Induction of DNA photocleavage activity in Escherichia coli pBR322 plasmid assessed as linear DNA form at 10 uM after 120 mins irradiation at 2.5 mW/cm2 by gel electrophoresis; in short: as §1
Escherichia coli [20] = test: Induction of DNA photocleavage activity in Escherichia coli pBR322 plasmid assessed as linear DNA form at 10 uM after 90 mins irradiation at 2.5 mW/cm2 by gel electrophoresis; in short: as §1
Escherichia coli [21] = test: Induction of DNA photocleavage activity in Escherichia coli pBR322 plasmid assessed as linear DNA form at 10 uM after 60 mins irradiation at 2.5 mW/cm2 by gel electrophoresis; in short: as §1
DNA = test: Binding affinity to calf thymus DNA at 4 uM in phosphate buffer of pH 7.4 by UV-vis spectroscopy; format: nucleic-acid assay; settings: Bos taurus
In short: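 Porphyrin held at 4 × 10^-6 M in PBS pH 7.4 and read by UV–vis at the Soret maximum. Calf thymus DNA titrated in at base-pair concentrations from 1.2 × 10^-6 to 1.2 × 10^-5 M, base pair/porphyrin ratio 0.2 to 3. Change in the Soret band followed.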

Escherichia coli [22] = test: Induction of DNA photocleavage activity in Escherichia coli pBR322 plasmid assessed as nicked DNA form at 10 uM after 60 mins irradiation at 2.5 mW/cm2 by gel electrophoresis in presence of sodium azide
In short: (§2)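 pBR322 (0.25 µg) in 3 mM Tris–HCl, 0.3 mM EDTA, pH 8.0 with 10 µM porphyrin, irradiated 60 min in the presence of 100 mM sodium azide (singlet oxygen quencher) or 100 mM mannitol (hydroxyl radical scavenger). Controls without porphyrin, ± irradiation, with each additive. Read-out by agarose gel electrophoresis.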

Escherichia coli [23] = test: Induction of DNA photocleavage activity in Escherichia coli pBR322 plasmid assessed as supercoiled DNA form at 10 uM after 60 mins irradiation at 2.5 mW/cm2 by gel electrophoresis in presence of sodium azide; in short: as §2
Escherichia coli [24] = test: Induction of DNA photocleavage activity in Escherichia coli pBR322 plasmid assessed as supercoiled DNA form at 10 uM after 60 mins irradiation at 2.5 mW/cm2 by gel electrophoresis in presence of mannitol; in short: as §2
Escherichia coli [25] = test: Induction of DNA photocleavage activity in Escherichia coli pBR322 plasmid assessed as nicked DNA form at 10 uM after 60 mins irradiation at 2.5 mW/cm2 by gel electrophoresis in presence of mannitol; in short: as §2
Escherichia coli [26] = test: Induction of DNA photocleavage activity in Escherichia coli pBR322 plasmid at 10 uM after irradiation for 2 hrs by gel electrophoresis

SMILES | Activity (Escherichia coli [1]) [%] | remaining at 0.25 h [2] [%] | Activity (Escherichia coli [3]) [%] | Activity (Escherichia coli [4]) [%] | remaining at 0.75 h [5] [%] | Activity (Escherichia coli [6]) [%] | logP [7] | Activity (Escherichia coli [8]) [%] | remaining at 0.5 h [9] [%] | Activity (Escherichia coli [10]) [%] | remaining at 1 h [11] [%] | Activity (Escherichia coli [12]) [%] | Activity (Escherichia coli [13]) [%] | Activity (Escherichia coli [14]) [%] | Activity (Escherichia coli [15]) [%] | Activity (Escherichia coli [16]) [%] | Activity [17] | Activity (Escherichia coli [18]) [%] | Activity (Escherichia coli [19]) [%] | Activity (Escherichia coli [20]) [%] | further results
Cc1cc(C)c(-c2c3nc(c(-c4ccc(C(=O)NCCCCC(=O)N(CCCN)CCCCNCCCN)cc4)c4ccc([nH]4)c(-c4c(C)cc(C)cc4C)c4nc(c(-c5ccc(C(=O)NCCCCC(=O)N(CCCN)CCCCNCCCN)cc5)c5ccc2[nH]5)C=C4)C=C3)c(C)c1 | 72 | 100 | 28 | 71 | 99 | 70 | 0.07 | 70 | 99 | 70 | 98 | 72 | 30 | 29 | 28 | 30 | Active | 30 |  |  | 
NCCCCN(CCCN)C(=O)CCCCNC(=O)c1ccc(-c2c3nc(c(-c4ccc(C(=O)NCCCCC(=O)N(CCCN)CCCCN)cc4)c4ccc([nH]4)c(-c4ccc(C(=O)NCCCCC(=O)N(CCCN)CCCCN)cc4)c4nc(c(-c5ccc(C(=O)NCCCCC(=O)N(CCCN)CCCCN)cc5)c5ccc2[nH]5)C=C4)C=C3)cc1 | 43 | 100 | 50 | 39 | 98 | 59 | -2.02 | 84 | 99 | 72 | 97 | 64 | 28 | 51 | 36 | 39 | Active | 16 | 10 | 7 | Activity (Escherichia coli [21]): 2%; Activity (DNA): Active
C=CC1=C(C)c2cc3[nH]c(cc4nc(cc5[nH]c(cc1n2)c(C)c5CCC(=O)NCCCCC(=O)N(CCCN)CCCCN)C(CCC(=O)NCCCCC(=O)N(CCCN)CCCCN)=C4C)c(C)c3C=C | 12 | 100 | 84 | 5 | 98 | 22 | -0.12 | 78 | 99 | 46 | 97 | 36 | 54 | 90 | 64 | 78 | Active | 36 | 4 | 4 | Activity (Escherichia coli [22]): 42%; Activity (Escherichia coli [23]): 58%; Activity (Escherichia coli [24]): 42%; Activity (Escherichia coli [25]): 58%; Activity (DNA): Active; Activity (Escherichia coli [26]): Active
Cc1cc(C)c(-c2c3nc(c(-c4ccc(C(=O)NCCCCC(=O)N(CCCN)CCCCN)cc4)c4ccc([nH]4)c(-c4c(C)cc(C)cc4C)c4nc(c(-c5ccc(C(=O)NCCCCC(=O)N(CCCN)CCCCN)cc5)c5ccc2[nH]5)C=C4)C=C3)c(C)c1 | 71 | 100 | 29 | 78 | 100 | 72 | 0.11 | 73 | 100 | 73 | 99 | 75 | 27 | 22 | 25 | 28 | Active | 27 |  |  | 
NCCCNCCCCN(CCCN)C(=O)CCCCNC(=O)c1ccc(-c2c3nc(c(-c4ccc(C(=O)NCCCCC(=O)N(CCCN)CCCCNCCCN)cc4)c4ccc([nH]4)c(-c4ccc(C(=O)NCCCCC(=O)N(CCCN)CCCCNCCCN)cc4)c4nc(c(-c5ccc(C(=O)NCCCCC(=O)N(CCCN)CCCCNCCCN)cc5)c5ccc2[nH]5)C=C4)C=C3)cc1 | 38 | 100 | 53 | 11 | 99 | 40 | -2.83 | 85 | 100 | 66 | 97 | 57 | 34 | 75 | 43 | 51 | Active | 15 | 15 | 9 | Activity (Escherichia coli [21]): 8%; Activity (DNA): Active
C=CC1=C(C)c2cc3[nH]c(cc4nc(cc5[nH]c(cc1n2)c(C)c5CCC(=O)NCCCCC(=O)N(CCCN)CCCCNCCCN)C(CCC(=O)NCCCCC(=O)N(CCCN)CCCCNCCCN)=C4C)c(C)c3C=C | 1 | 100 | 97 | 1 | 100 | 7 | -0.51 | 81 | 100 | 45 | 97 | 26 | 55 | 97 | 74 | 93 | Active | 34 | 2 | 2 | Activity (Escherichia coli [22]): 49%; Activity (Escherichia coli [23]): 51%; Activity (Escherichia coli [24]): 32%; Activity (Escherichia coli [25]): 68%; Activity (DNA): Active; Activity (Escherichia coli [26]): Active
